Activity calls are given as the source filed them.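 Rule for the calls: active = glutamate fold shift at least 2 as enhancer or at most 0.5 as blocker, actives on both sides; inactive = the rest.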
Biological target: Metabotropic glutamate receptor 1 (Rattus norvegicus) (UniProt P23385)
Test: rat mGlu1 modulation, glutamate curve fold shift, SAR follow-up, selectivity assay for mGlu4 PAM lead optimization, cell-based, calcium flux (AID 623874)
Conditions: rat mGlu1 cells, Fluo-4 calcium flux, glutamate CRC shift; at 10 µM
How it was run: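 Schedule: about 2.5 min compound pre-incubation before glutamate addition; assay system: cells loaded with Fluo-4 calcium indicator dye; medium: HEPES-buffered HBSS plus probenecid, pH 7.3; reagent: glutamate as agonist, added after test compound; detection: Fluo-4 calcium fluorescence; doses: single test compound dose, 10 µM final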

Sequence of Metabotropic glutamate receptor 1 (Rattus norvegicus) (P23385 whole entry, looked up): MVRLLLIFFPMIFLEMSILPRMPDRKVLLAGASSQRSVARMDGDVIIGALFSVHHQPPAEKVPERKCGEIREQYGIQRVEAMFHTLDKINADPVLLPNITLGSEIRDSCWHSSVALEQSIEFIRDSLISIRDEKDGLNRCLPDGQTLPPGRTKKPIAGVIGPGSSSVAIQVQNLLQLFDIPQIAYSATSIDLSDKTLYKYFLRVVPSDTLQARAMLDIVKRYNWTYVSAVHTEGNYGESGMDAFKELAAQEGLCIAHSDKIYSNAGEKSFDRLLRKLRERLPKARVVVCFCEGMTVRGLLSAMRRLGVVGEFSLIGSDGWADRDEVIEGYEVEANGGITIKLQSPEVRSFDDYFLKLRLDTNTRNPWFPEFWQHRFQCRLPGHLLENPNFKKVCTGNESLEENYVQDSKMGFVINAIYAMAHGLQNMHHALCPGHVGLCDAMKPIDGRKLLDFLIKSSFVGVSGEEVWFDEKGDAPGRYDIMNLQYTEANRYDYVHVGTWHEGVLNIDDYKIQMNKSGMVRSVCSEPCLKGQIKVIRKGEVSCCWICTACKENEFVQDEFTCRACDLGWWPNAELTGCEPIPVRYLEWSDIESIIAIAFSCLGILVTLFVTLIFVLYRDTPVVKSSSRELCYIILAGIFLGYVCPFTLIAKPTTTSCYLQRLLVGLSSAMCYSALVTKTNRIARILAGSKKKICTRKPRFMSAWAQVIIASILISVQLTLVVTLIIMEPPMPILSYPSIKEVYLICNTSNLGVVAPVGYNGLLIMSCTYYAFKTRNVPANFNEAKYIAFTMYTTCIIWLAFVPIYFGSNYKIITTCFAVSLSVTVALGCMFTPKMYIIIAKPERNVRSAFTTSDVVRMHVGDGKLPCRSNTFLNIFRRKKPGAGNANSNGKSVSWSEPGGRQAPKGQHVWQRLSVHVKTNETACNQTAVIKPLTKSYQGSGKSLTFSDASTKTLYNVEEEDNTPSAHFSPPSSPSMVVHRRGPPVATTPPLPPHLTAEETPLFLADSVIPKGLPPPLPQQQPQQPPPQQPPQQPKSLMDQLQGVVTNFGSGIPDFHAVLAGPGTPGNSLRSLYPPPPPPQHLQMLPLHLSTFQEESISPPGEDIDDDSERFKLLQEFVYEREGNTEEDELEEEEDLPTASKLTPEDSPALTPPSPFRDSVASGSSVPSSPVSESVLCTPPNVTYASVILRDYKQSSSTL

## O=C(Nc1cccc(Cl)c1)c1ccccn1
  fold shift: 1.17 (inactive)
